High-throughput results from PubChem.
TbMetRS inhib = blocks T. brucei methionyl-tRNA synthetase activity. purified T. brucei MetRS, ATP depletion, Kinase-Glo luminescence. inhibition, % at 11.9 µM. actives 0.4% (n = 360,000). AID 624268;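 active = inhibition above a per-plate cutoff of the control wells' mean inhibition plus 3 SD, cut at about 5.5% in these data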
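Dosing: 11.9 µM single point; system: parasite MetRS enzyme; technique: luminescence of leftover ATP; times: 15 min enzyme-compound preincubation, 2 h reaction, 10 min detection, 25 °C; replicates: each compound tested once; read-out basis: percent inhibition relative to median high and low control wells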
AHR activator = activators of human aryl hydrocarbon receptor; P35869; AHR-responsive luciferase reporter cells, luminescence; activation, % at 5 µM; actives 2.5% (n = 320,000); AID 2796; in the data active = activation above about 47%
Target sequence (P35869 whole entry, looked up): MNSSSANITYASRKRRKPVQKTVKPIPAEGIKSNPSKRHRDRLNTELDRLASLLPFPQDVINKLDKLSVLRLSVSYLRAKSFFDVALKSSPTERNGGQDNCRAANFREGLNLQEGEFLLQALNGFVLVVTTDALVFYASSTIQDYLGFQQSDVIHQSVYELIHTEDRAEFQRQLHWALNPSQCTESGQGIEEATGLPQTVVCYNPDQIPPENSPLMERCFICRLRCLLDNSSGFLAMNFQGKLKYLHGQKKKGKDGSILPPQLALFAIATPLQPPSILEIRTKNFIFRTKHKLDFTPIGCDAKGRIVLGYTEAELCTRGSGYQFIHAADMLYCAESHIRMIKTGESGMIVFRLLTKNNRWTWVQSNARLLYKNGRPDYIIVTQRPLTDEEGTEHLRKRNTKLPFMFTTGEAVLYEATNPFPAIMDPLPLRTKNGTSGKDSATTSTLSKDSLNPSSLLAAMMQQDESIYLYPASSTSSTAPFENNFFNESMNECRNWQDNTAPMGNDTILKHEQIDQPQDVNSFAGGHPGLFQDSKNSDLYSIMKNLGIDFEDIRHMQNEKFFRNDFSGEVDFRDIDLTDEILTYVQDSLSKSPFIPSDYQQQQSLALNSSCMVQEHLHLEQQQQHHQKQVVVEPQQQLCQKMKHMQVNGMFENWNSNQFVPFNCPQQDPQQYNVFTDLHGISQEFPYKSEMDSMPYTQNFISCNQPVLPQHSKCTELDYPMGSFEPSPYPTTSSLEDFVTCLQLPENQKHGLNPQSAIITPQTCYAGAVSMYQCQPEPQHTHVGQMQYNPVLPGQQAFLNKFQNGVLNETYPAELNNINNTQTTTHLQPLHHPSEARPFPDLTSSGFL
MsrA inh = inhibits bovine methionine sulfoxide reductase A | inhibition, % at 15.5 µM | purified bovine MsrA, absorbance read-out | AID 651718 | actives 0.75% (n = 360,000); in the data active = inhibition above about 4.5%
AI-2 QS mod = modulators of Vibrio harveyi AI-2 quorum sensing system | AID 2094 | Vibrio harveyi JMH597 AI-2 luminescence/OD600 ratio, 9 h; hits give low values; strain lacks LuxN and CqsS sensors; 0 = neutral-control median | activity change, % at 7.5 µM | actives 0.4% (n = 300,000); in the data active = activity change below about -75%, passing the limit was not always enough;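 also: luminescence divided by OD600 gain over 9 h not by final OD600 alone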
MsrA act = bovine methionine sulfoxide reductase A activation. actives 0.3% (n = 360,000). purified bovine MsrA, absorbance read-out. activation, % at 10.6 µM; in the data active = activation above about 7.5%
m5-HT2A agonist = mouse HTR2A agonism via beta-arrestin recruitment. activation, % at 7.6 µM. AID 624169. actives 0.66% (n = 360,000). CHO-K1 mHTR2A beta-arrestin complementation, luminescence; percent of 30 µM serotonin response;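 active = activation above a run cutoff, the mean activation of all tested compounds plus 3 SD, cut at about 14% in these data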
Hits are given with their value; . = inactive; / = no result given. Compounds with a hit are over-represented: about 4.4% of the library has one in this group of screens.

SMILES	TbMetRS inhib	AHR activator	MsrA inh	AI-2 QS mod	MsrA act	m5-HT2A agonist
COc1cc2c(cc1OC)CN(c1ccc(F)cc1[N+](=O)[O-])CC2	.	59	.	.	.	.
COC(=O)C1=C(C)N(Cc2ccc(C(F)(F)F)cc2)C(=NCc2cccc(C(F)(F)F)c2)NC1c1ccccc1C(F)(F)F (centres undefined)	/	/	.	/	/	/
CN1CCCCC(NC(=O)c2ccc(C#N)cc2)C1=O (centres undefined)	/	/	.	/	/	/
COc1ccc(CCNC(=O)c2ccccc2NC(=O)CN2CCN(c3ccccc3O)CC2)cc1	.	/	.	/	.	.
COCC1CN(CCc2ccc(F)cc2)S(=O)(=O)c2c(OCCN3C(=O)[C@@H]4[C@H](C3=O)[C@@H]3C=C[C@H]4C3)cccc2O1 (some centres undefined)	/	/	.	/	/	/
COc1ccccc1NC(=O)Nc1cc(NC(=O)Nc2ccccc2OC)c(C)nc1C	.	49	.	.	.	.
O=C(Oc1ccccc1/C=C\C(=O)c1cc2ccccc2o1)c1cccc(F)c1	.	70	.	.	.	.
Cc1ccccc1CNc1ncnc2cc(Cl)ccc12	.	.	.	.	.	.
O=C(Nc1ccccc1F)c1cc(-c2ccco2)nc2ccccc12	.	60	.	.	.	.
CN(CCn1ccnc1)Cc1cn(-c2ccccc2)nc1-c1ccc2c(c1)OCO2	.	55	.	.	.	.
C=CCN(CC=C)C(=S)NC(=O)c1ccc(-c2ccccc2)cc1	.	.	.	.	.	.
N/C(=N\OC(=O)/C=C/c1ccccc1)c1ccccn1	.	.	.	.	.	.
O=C(NC(=S)Nc1nc2c(s1)CCCC2)c1ccc(C(=O)c2ccccc2)cc1	.	.	.	.	.	.
COCCn1nnnc1C(c1ccccc1OC)N1CCN(c2ccccc2)CC1 (centres undefined)	.	67	.	.	.	.
CCCCS(=O)(=O)N1CCN(C(=O)C(=O)c2cccc(C(F)(F)F)c2)CC1	/	/	.	/	/	/
C=CCNc1cccc2c1S(=O)(=O)N[C@H](C)CO2	/	/	.	/	/	/
CC(C)(C)c1ccc(OCC(=O)N2CCN(c3ccccn3)CC2)cc1	.	.	.	/	.	.
O=C(N[C@H](Cc1ccccc1)C(=O)NCC1CCCO1)[C@H]1O[C@@H](n2ccc(=O)[nH]c2=O)[C@H](O)[C@@H]1O (some centres undefined)	/	/	.	/	/	/
Cc1ccc(C(=O)N/N=c2\sc3ccccc3n2C)cc1	.	95	.	.	.	.
O=C(Nc1cc(Cl)ccc1N1CCOCC1)c1cccnc1Cl	.	70	.	.	.	.
Cc1ccc(C)c(CC(=O)N2CCCCC2c2cc(C(=O)Nc3ccc(F)c(Cl)c3)no2)c1 (centres undefined)	.	/	.	/	.	.
CCCCc1c(-c2ccccc2OC)ncn1C(C)c1ccc(Cl)cc1 (centres undefined)	/	/	.	/	/	/
Cc1ccc(Nc2nc(N)c([N+](=O)[O-])c(N3CCCC(C)C3)n2)cc1C (centres undefined)	.	51.3	.	.	.	.
Nc1ccc2oc(-c3cccc4ccccc34)nc2c1	.	53	.	.	.	.
COc1ccc(/C=C/C(=O)O)cc1S(=O)(=O)NCc1cccnc1	.	.	.	.	.	.
SMILES	TbMetRS inhib	AHR activator	MsrA inh	AI-2 QS mod	MsrA act	m5-HT2A agonist
C=CCCN1[C@@H](Cc2ccccc2)COc2ccccc2S1(=O)=O	/	/	.	/	/	/
COc1ccc(-c2nc3ccc(C)cn3c2NCc2ccc3c(c2)OCO3)cc1	.	69	.	.	.	.
CCC(C)/C(C)=N/NC(=O)c1ccccc1OCCOc1ccccc1 (centres undefined)	.	78.6	.	.	.	.
COc1cc(OC)cc(C(=O)Nc2ccccc2N2CCOCC2)c1	.	61	.	.	.	.
CCOC(=O)C(CC)/C(C)=N\NC(=O)c1ccccc1O (centres undefined)	.	55.6	.	.	.	.
Cc1c(C(=O)NC2=NCCS2)oc2ccccc12	.	64	.	.	.	.
COc1cccc(C(=O)N/N=c2\sc3ccccc3n2C)c1	.	73	.	.	.	.
N#CC1=C(SCC(=O)NC2CC2)NC(=O)C(C#N)C12CCCCC2 (centres undefined)	.	.	.	.	.	.
CCCCOCCCNC(=O)C[C@H]1C[C@@]2(C(=O)OC)C(=C[C@H](C(C)(C)C)O[C@@H]2C)N(Cc2ccccc2)C1=O	/	/	.	/	/	/
CCOc1ccccc1CNC(=O)c1c([N+](=O)[O-])c(C)nn1C	.	61	.	.	.	.
C#CCSc1nc(-c2ccccc2)cc(C(F)(F)F)c1C#N	.	64	.	.	.	.
CC(C)N1CCC(C)(C(=O)Nc2cccc(Oc3ccccc3)c2)C1 (centres undefined)	.	/	.	/	.	.
